In ChEMBL document CHEMBL1134494, “2-Amino-6-arylsulfonylbenzonitriles as non-nucleoside reverse transcriptase inhibitors of HIV-1” (J Med Chem, 2001) one finds NS, IC50 and inhibition data, which are given here for five compounds.

Assay [1] relates to MT4. The assay is described as follows: Antiviral activity against HIV-1 infected MT-4 cells; No significant activity uM. It is filed as functional, cell-based. As to conditions: Homo sapiens. Summed up:
(§1)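 HTLV-1-transformed MT4 cells were infected with HIV-1 strain 3B at 100× the amount giving a 50% drop in cell growth. They were cultured 5 days with a range of compound concentrations. IC50 is the concentration restoring 50% of infected-cell growth (cytopathic effect) relative to uninfected MT4 controls.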

Assay [2] relates to MT4. The assay is described as follows: Cell culture cytotoxicity against MT-4 cells. It is filed as functional, cell-based. As to conditions: Homo sapiens. The method, boiled down: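 MT4 cells were exposed to compound in parallel with the 5-day HIV-1 strain 3B cytopathic-effect assay. Compound-induced cytotoxicity is reported as the cell culture cytotoxicity IC50 (CCIC50).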

The subject of assay [3] is Human immunodeficiency virus 1. The assay can be described thus: Antiviral activity against HIV-1 infected human MT-4 cells. The assay is classed as functional, organism-based. As to conditions: Human immunodeficiency virus 1, MT4. The method, boiled down:
as §1

The target in assay [4] is Human immunodeficiency virus type 1 reverse transcriptase (Human immunodeficiency virus 1) (UniProt Q72547). The assay is described as follows: Inhibitory activity against HIV-1 reverse transcriptase; no significant activity uM. Summed up:
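Recombinant HIV RT at 1 nM was added to start 50 µL reactions. Cy5-dUMP incorporation was followed for 30 min by time-resolved energy transfer (excitation 340 nm, emission 665 nm).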

Assay [5] addresses Human immunodeficiency virus type 1 reverse transcriptase (Human immunodeficiency virus 1, UniProt Q72547). The assay can be described thus: Inhibitory activity against HIV-1 reverse transcriptase. The method, boiled down:
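Recombinant HIV RT at 1 nM was combined with 40 nM Eu-chelate-labeled biotinylated DNA primer/RNA template and 100 nM Cy5-dUTP. Reactions were started with enzyme.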

In assay [6] the test system is MT4. The assay is described as follows: Antiviral activity against HIV-1 infected MT-4 cells; no significant activity uM. It is filed as functional, cell-based. As to conditions: Homo sapiens. Summed up: as §1
The test system of assay [7] is MT4. The assay can be described thus: Antiviral activity against HIV-1 infected MT-4 cells at a dose of 5 uM. The assay is classed as functional. As to conditions: Homo sapiens.
The test system of assay [8] is HeLa. The assay can be described thus: Antiviral activity against V106A/Y181C mutant virus in the HeLa MAGI assay. The assay is classed as functional, cell-based, Homo sapiens. Summed up:
(§2)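 Isogenic recombinant HIV-1 strains carrying the listed RT mutations were tested against the test compounds in HeLa MAGI indicator cells. Beta-galactosidase was quantified by activation of a chemiluminescent substrate 3 days after infection. IC50 was the concentration inhibiting 50% of the HIV-1-induced beta-galactosidase signal relative to untreated controls. It was determined for each recombinant virus.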

The test system of assay [9] is HeLa. The assay is described as follows: Antiviral activity against G190A mutant virus in the HeLa MAGI assay. The assay is classed as functional, cell-based, Homo sapiens. The method, boiled down:
as §2

Assay [10] deals with HeLa. The assay is described as follows: Antiviral activity against Y181C mutant virus in the HeLa MAGI assay. It is filed as functional, cell-based, Homo sapiens. The method, boiled down: as §2
The test system of assay [11] is HeLa. The assay can be described thus: Antiviral activity against V108I/Y181C mutant virus in the HeLa MAGI assay. The assay is classed as functional, cell-based, Homo sapiens. The method, boiled down:
as §2

For assay [12], the system named is HeLa. The assay is described as follows: Antiviral activity against E138K mutant virus in the HeLa MAGI assay. It is filed as functional, cell-based, Homo sapiens. Summed up: as §2
The subject of assay [13] is HeLa. The assay can be described thus: Antiviral activity against P236L mutant virus in the HeLa MAGI assay. The assay is classed as functional, cell-based, Homo sapiens. Summed up: as §2
For assay [14], the system named is HeLa. The assay is described as follows: Antiviral activity against wild-type HIV-1 in the HeLa MAGI assay. The assay is classed as functional, cell-based. As to conditions: Homo sapiens. Summed up:
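HeLa MAGI cells were infected with isogenic recombinant HIV-1. After 3 days, β-galactosidase was quantified by chemiluminescent substrate activation. IC50 is the concentration inhibiting 50% of the HIV-1-induced β-galactosidase signal relative to untreated controls.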

For assay [15], the system named is HeLa. The assay is described as follows: Antiviral activity against V106A mutant virus in the HeLa MAGI assay. The assay is classed as functional, cell-based, Homo sapiens. Summed up:
as §2

Assay [16] concerns HeLa. The assay is described as follows: Antiviral activity against K103N/L100I mutant virus in the HeLa MAGI assay. The assay is classed as functional, cell-based, Homo sapiens. Summed up: as §2
The subject of assay [17] is HeLa. The assay is described as follows: Antiviral activity against V108I mutant virus in the HeLa MAGI assay. The assay is classed as functional, cell-based, Homo sapiens. The method, boiled down: as §2
The subject of assay [18] is HeLa. The assay can be described thus: Antiviral activity against K103N/V108I mutant virus in the HeLa MAGI assay. It is filed as functional, cell-based, Homo sapiens. Summed up:
as §2

For assay [19], the system named is HeLa. The assay can be described thus: Antiviral activity against K103N/Y181C mutant virus in the HeLa MAGI assay. It is filed as functional, cell-based, Homo sapiens. The method, boiled down: as §2
Assay [20] relates to HeLa. The assay is described as follows: Antiviral activity against K103N mutant virus in the HeLa MAGI assay. It is filed as functional, cell-based, Homo sapiens. Summed up: as §2
Assay [21] concerns HeLa. The assay is described as follows: Antiviral activity against Y188C mutant virus in the HeLa MAGI assay. The assay is classed as functional, cell-based, Homo sapiens. Summed up:
as §2

Assay [22] relates to HeLa. The assay is described as follows: Antiviral activity against K103N/P225H mutant virus in the HeLa MAGI assay. It is filed as functional, cell-based, Homo sapiens. Summed up:
as §2

Molecules are shown by their SMILES. pIC50: −log10 of the molar value. Some results are limits rather than exact numbers.

As to `O=[N+]([O-])c1ccccc1[S+]([O-])c1ccccc1[N+](=O)[O-]`, the NS result in the assay on MT4 [1] was “No significant activity”.

As for `Cc1ccccc1Sc1cccc(N)c1C#N`, the negative logarithm of the IC50 (pIC50) (usually −log10 of the IC50, conventionally taken in molar units) was below 4.40 in the assay with MT4 [2] and 4.80 in [3]. Also, in [4], the NS entry was “no significant activity”.

`COc1ccc(Sc2cccc(N)c2C#N)cc1` gave a negative logarithm of the IC50 (pIC50) in [5] below 4.77. Further, the NS result in the assay on MT4 [6] was “no significant activity”.

Regarding `N#Cc1c(N)cccc1Sc1cc(Cl)cc(Cl)c1`, the pIC50 in the assay with MT4 [2] is 5.52; in assay [5] it was 6.92. Besides, the inhibition (in general, the percentage by which the read-out fell short of the control) at 5 µM in the assay on MT4 [7] was determined as 62%.

As to `COc1cc(C(F)(F)F)cc(S(=O)(=O)c2cccc(N)c2C#N)c1`, the negative logarithm of the IC50 (pIC50) in the assay on MT4 [2] is 3.79; with HeLa [8] it was 5.68; in assay [3], 7.05; in assay [5], 7.40; with HeLa [9], 6.18; in the assay on HeLa [10], 4.44. In addition, the negative logarithm of the IC50 (pIC50) in the assay on HeLa [11] was 4.44; in the assay on HeLa [12], 7.10; in the assay with HeLa [13] it was 8.15; in the assay on HeLa [14], 7.20; in the assay with HeLa [15], 7.89; with HeLa [16], 5.30. Also, the pIC50 in the assay on HeLa [17] was 6.92; in the assay with HeLa [18], 5.00; in the assay on HeLa [19] it was below 4.30; in the assay with HeLa [20], 4.98; in the assay on HeLa [21], 6.40; in the assay on HeLa [22], 5.26.
